Measured values taken from ChEMBL document CHEMBL1124212, “Synthesis of novel 3-substituted beta-carbolines as benzodiazepine receptor ligands: probing the benzodiazepine receptor pharmacophore” (J Med Chem, 1988).

How the values were obtained:
[1] = target: GABA-A receptor; anion channel; assay: In vitro inhibition of binding to the benzodiazepine receptor in rat cerebral cortical membrane using [3H]diazepam as radioligand; assay type: cell membranes
Outline: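 Rat cerebral cortex homogenized in 50 mM Tris-HCl, pH 7.4, spun at 20000g for 20 min at 4 °C, and washed three times. Nonspecific binding was measured with 10 μM flunitrazepam (final). IC50 was estimated from Hill plots.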

Mus musculus [2] = assay: Proconvulsant effect on mice 120 min after ip administration of a 25 mg/kg dose; assay type: functional; conditions: route intraperitoneal
Outline: (§1)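 Adult male mice (~25 g) given test drug or vehicle (0.1 mL of 20% diluted Emulphor in saline) ip at the stated dose, then challenged 15 or 120 min later with pentylenetetrazole 40 mg/kg ip (in water). Animals watched 15 min after PTZ for clonic-tonic convulsions; % convulsing recorded; at least 10 animals per dose.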

Mus musculus [3] = assay: Proconvulsant effect on mice 15 min after ip administration of a 10 mg/kg dose; assay type: functional; conditions: route intraperitoneal; outline: as §1
Mus musculus [4] = assay: Proconvulsant effect on mice 15 min after ip administration of a 25 mg/kg dose; assay type: functional; conditions: route intraperitoneal; outline: as §1
Mus musculus [5] = assay: Proconvulsant effect on mice 120 min after ip administration of a 10 mg/kg dose; assay type: functional; conditions: route intraperitoneal
Outline: (§2)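 Adult male mice (~25 g) were given drug ip in vehicle (20% diluted Emulphor in saline). They were challenged with pentylenetetrazole (40 mg/kg ip, in water) 15 or 120 min later. Animals were watched for 15 min for clonic-tonic convulsions, scored as % of animals convulsing, with at least 10 animals per dose.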

Mus musculus [6] = assay: Proconvulsant effect on mice 15 min after ip administration of a 2.5 mg/kg dose; assay type: functional; conditions: route intraperitoneal; outline: as §2
Mus musculus [7] = assay: Proconvulsant effect on mice 15 min after ip administration of a 20 mg/kg dose; assay type: functional; conditions: route intraperitoneal; outline: as §2
Mus musculus [8] = assay: Proconvulsant effect on mice 15 min after ip administration of a 5 mg/kg dose; assay type: functional; conditions: route intraperitoneal; outline: as §2
Mus musculus [9] = assay: Proconvulsant effect on mice 15 min after ip administration of at 1.25 mg/kg dose; assay type: functional; conditions: route intraperitoneal; outline: as §2
Rattus norvegicus = organism: Rattus norvegicus; assay: In vitro inhibition of [3H]diazepam binding to GABA-A benzodiazepine receptor of rat cerebral cortical membrane
Outline: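 Rat cerebral cortex homogenized in 50 mM Tris-HCl, pH 7.4, spun at 20000g for 20 min at 4 °C, and washed three times. […] Nonspecific binding was measured with 10 μM flunitrazepam (final). IC50 was estimated from Hill plots.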

Which IC50 [1] does the source give for c1ccc2c(c1)[nH]c1cnccc12 [NORHARMANE] here?
The IC50 was 1.62 µM.

How did the Convulsion (Mus musculus [2]) turn out when CCOC(=O)c1cc2c(cn1)[nH]c1ccccc12 was run?
Its Convulsion is 30%.

And the Convulsion (Mus musculus [3])?
The Convulsion was 33%.

What about the Convulsion (Mus musculus [4]) of the same compound?
The Convulsion was 96%.

CCOC(=O)c1cc2c(cn1)sc1ccccc12 was tested. Which IC50 [1] did it give?
The IC50 was 0.98 µM.

Which IC50 [1] does the source give for S=C=Nc1cc2c3ccccc3nc-2c[nH]1 here?
The IC50 was 0.008 µM.

What does the source list for CCOc1cc2c(cn1)[nH]c1ccccc12?
IC50 [1]: 0.024 µM; Convulsion (Mus musculus [5]): 60%; Convulsion (Mus musculus [3]): 84%; Convulsion (Mus musculus [6]): 40%; Convulsion (Mus musculus [7]): 100%; Convulsion (Mus musculus [8]): 50%; Convulsion (Mus musculus [9]): 30%

For c1ccc2c(c1)[nH]c1c2ccc2[nH]c3ccccc3c21, which IC50 [1] is on record?
Its IC50 is 1.92 µM.

For Cn1c2ccccc2c2c3[nH]c4ccccc4c3ncc21, which IC50 [1] is on record?
The IC50 was 1.16 µM.

With COC(=O)c1cc2c(cn1)[nH]c1ccccc12 [BETA-CCM] as the compound, how does the IC50 [1] read?
The IC50 was 0.005 µM.

For CCCOc1cc2c(cn1)[nH]c1ccccc12, which IC50 [1] is on record?
The IC50 was 0.011 µM.

COC(=O)c1cc2ccccc2cn1 was tested. Which IC50 [1] did it give?
The IC50 was 13.2 µM.

How did the IC50 [1] turn out when Clc1cc2c(cn1)[nH]c1ccccc12 was run?
The IC50 was 0.045 µM.

For COc1cc2c(cn1)[nH]c1ccccc12, which IC50 [1] is on record?
Its IC50 is 0.124 µM.

Which IC50 [1] does the source give for O=[N+]([O-])c1cc2c3ccccc3nc-2c[nH]1 here?
The IC50 was 0.125 µM.

How did the IC50 [1] turn out when COC(=O)c1cc2c3ccccc3n(C)c2cn1 was run?
Its IC50 is > 50 µM.

Oc1cc2c3ccccc3nc-2c[nH]1 was tested. Which IC50 [1] did it give?
The IC50 was 4 µM.

Which IC30 (Rattus norvegicus) does the source give for c1ccc(CNc2cc3c(cn2)[nH]c2ccccc23)cc1 here?
The IC30 was 1.28 µM.
